This note sets out measurements from ChEMBL document CHEMBL1158073, “Bioactive compounds from the seed fungus Menisporopsis theobromae BCC 3975” (J Nat Prod, 2006).

In experiment [1] the test system is Plasmodium falciparum. The experiment in a line: Antimalarial activity against multidrug-resistant Plasmodium falciparum K1 by [3H]hypoxanthine uptake. In kind it is functional, organism-based. An outline of the steps:
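P. falciparum K1 kept in continuous culture; in vitro microculture radioisotope method. IC50 taken as the concentration giving 50% reduction in parasite growth, read as uptake of [3H]hypoxanthine. Dihydroartemisinin as positive control.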

The test system of experiment [2] is NCI-H187. The experiment in a line: Cytotoxicity against human NCI-H187 cells by colorimetric method. It is filed as functional, cell-based. An outline of the steps: (§1)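 Colorimetric cytotoxicity assay following Skehan and co-workers. Cells: BC-1 (human breast cancer) and NCI-H187 (human small cell lung cancer). IC50 values reported in μM. Ellipticine served as the standard positive control.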

A short description of experiment [3]: Cytotoxicity against human BC1 cells by colorimetric method. It is filed as functional, cell-based. An outline of the steps: as §1
Experiment [4] deals with Mycobacterium tuberculosis. The experiment in a line: Antimycobacterial activity against Mycobacterium tuberculosis H37Ra by microplate alamar blue assay. It is filed as functional. An outline of the steps:
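M. tuberculosis H37Ra tested by microplate Alamar Blue assay, value reported as MIC. Isoniazid and kanamycin sulfate as reference compounds.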
(Resazurin is reduced to fluorescent resorufin, in cell work by metabolically active cells.)

In experiment [5] the test system is KB. Briefly: Cytotoxicity against human KB cells by colorimetric method. In kind it is functional, cell-based.

In brackets after ≈: the same amount, converted by molar mass. Counter-ions that a name gives are not always drawn. Where only a bound is given, the exact number is not on record here.

The term IC50 denotes the midpoint of a concentration-inhibition curve. Lower therefore signals inhibition by little substance. The MIC is the least concentration at which growth counts as inhibited. Read a high MIC as a less susceptible organism. On to `CCCCC/C=C/C(O)C(O)/C=C/c1c(CC(O)C(C)(C)O)ccc(O)c1CO` (stereo unspecified), for which the IC50 in experiment [1], in experiment [2], in experiment [3] and in experiment [5] was > 49 µM each time. Further, the minimal inhibitory concentration (MIC) in experiment [4] turned out to be 245 µM (≈ 100 µg/mL).
On to `O=C1c2c(O)cccc2[C@H](O)[C@H](O)[C@H]1O`, for which the IC50 was > 95.2 µM in experiment [1], 56.6 µM in experiment [2], > 95.2 µM in experiment [3] and > 95.2 µM in experiment [5]. Further, the MIC in experiment [4] came out at 952 µM (≈ 200 µg/mL).
In the case of `CC(O)CCC/C=C/C(O)C(O)/C=C/c1c(CC(O)C(C)(C)O)ccc(O)c1C=O` (stereo unspecified), the half-maximal inhibitory concentration (IC50) in experiment [1], in experiment [2], in experiment [3] and in experiment [5] was > 47.3 µM in each case. The compound further yielded an MIC in experiment [4] of 474 µM (≈ 200 µg/mL).
With `CCCC(=O)CC/C=C/[C@H](O)[C@@H]1O[C@H]1CO`, the half-inhibitory concentration (IC50) in experiment [1], in experiment [2], in experiment [3] and in experiment [5] was > 30.3 µM each time. In addition, the minimum inhibitory concentration (MIC) in experiment [4] was > 303 µM.
In the case of `C/C=C(\C)C(=O)C(C)C(O)C(C)C(=O)O[C@H]1C=COC=C2C[C@@]3(SC)C(=O)N4[C@H]5C(=CC=C[C@@H]5O)[C@@H](O)[C@@]4(SC)C(=O)N3[C@@H]21` (stereo partly specified), the IC50 was > 30.9 µM in experiment [1], 22.9 µM in experiment [2], 29.2 µM in experiment [3] and > 30.9 µM in experiment [5]. This compound returned a minimal inhibitory concentration (MIC) in experiment [4] of 155 µM (≈ 100 µg/mL).
For `C/C=C(\C)C(=O)C(C)C(O)C(C)C(=O)O[C@H]1C=COC=C2C[C@@]3(SC)C(=O)N4c5c(O)cccc5[C@@H](O)[C@@]4(SC)C(=O)N3[C@@H]21` (stereo partly specified), the half-inhibitory concentration (IC50) in experiment [1] was 2.95 µM; in experiment [2], 20.3 µM; in experiment [3] it was > 31 µM; in experiment [5] it was > 31 µM. The MIC in experiment [4] came out at 1.24 µM (≈ 0.8 µg/mL).
For `CS[C@@]12CC3=CC=C[C@H](O)[C@H]3N1C(=O)[C@]1(SC)CC3=COC=C[C@H](O)[C@H]3N1C2=O`, the concentration for half-maximal inhibition (IC50) in experiment [1], in experiment [2], in experiment [3] and in experiment [5] was > 46 µM throughout. For the same compound, the MIC in experiment [4] was determined as 7.14 µM (≈ 3.1 µg/mL).
For `C/C=C/C(C=O)=C\C=C\C(O)C(O)[C@@H]1O[C@H]1CO` (relative stereo), the IC50 in experiment [1], in experiment [2], in experiment [3] and in experiment [5] was > 78.7 µM in each case. For the same compound, the minimum inhibitory concentration (MIC) in experiment [4] was > 787 µM.
In turn, `C[C@H]1[C@@H](O)O[C@@H]2O[C@@]3(C)CC[C@H]4[C@H](C)CC[C@@H]1[C@@]24OO3` [ARTENIMOL] displayed an IC50 in experiment [1] of 0.004 µM.
Regarding `Cc1c2ccncc2c(C)c2c1[nH]c1ccccc12` [ELLIPTECINE], the results for the IC50 in experiment [2], in experiment [3] and in experiment [5] were 1.59 µM, 5.93 µM and 5.41 µM, respectively.
In experiment [4], `NNC(=O)c1ccncc1` [ISONIAZID] gave an MIC of 0.29 µM (≈ 0.0398 µg/mL).
For the compound `NC[C@H]1O[C@H](O[C@H]2[C@H](O)[C@@H](O[C@H]3O[C@H](CO)[C@@H](O)[C@H](N)[C@H]3O)[C@H](N)C[C@@H]2N)[C@H](O)[C@@H](O)[C@@H]1O` [KANAMYCIN SULFATE], the minimum inhibitory concentration (MIC) in experiment [4] amounted to 3.43 µM.
